# Assay results collected from several papers.
# Each line is one published result; the experiments were not run side by side.
# Effect on: cell growth or viability
Compound,cell line,assay,setting,IC50 [µM]
O=C(Nc1ccc(Cl)cc1)Nc1cccc(-c2cn(Cc3ccc(Cl)cc3)nn2)c1,Huh-7,CCK-8,72 h,13
C=CCn1c(=O)c2cnc(Nc3ccc(N4CCN(C)CC4)cc3)nc2n1-c1ccc2c(n1)[C@@](O)(CC)CC2,KURAMOCHI,ATP luminescence,72 h,1.52
COc1ccc(NC(=O)Nc2cccc(-c3cn(Cc4ccc(Br)cc4)nn3)c2)cc1,Huh-7,CCK-8,72 h,15.9
CNC(=O)c1cc(Oc2ccc(NC(=O)Nc3ccc(Cl)c(C(F)(F)F)c3)cc2)ccn1,THLE3,imaging,72 h,8.78
O=C(Nc1ccc(Cl)cc1)Nc1cccc(-c2cn(Cc3cccc(Br)c3)nn2)c1,Huh-7,CCK-8,72 h,32.3
O=C(Nc1cccc(-c2cn(Cc3ccc(Cl)cc3)nn2)c1)Nc1ccccc1Br,Huh-7,CCK-8,72 h,13.5
O=[N+]([O-])c1cc(Br)c(O)c(C=NNc2ccc(C(F)(F)F)cc2)c1,HEK-293T,MTT,24 h,18
c1ccc(-c2noc(-c3nn(Cc4ccc5ccccc5c4)c4ccccc34)n2)cc1,HepG2,,48 h,115
O=[N+]([O-])c1cc(Br)c(O)c(C=NNc2ccccc2)c1,HEK-293T,MTT,24 h,23
COc1ccc(NC(=O)Nc2ccc(-c3cn(Cc4ccc(C)cc4)nn3)cc2)cc1,Huh-7,CCK-8,72 h,> 50
O=[N+]([O-])c1ccc(O)c(C=NNc2ccc(C(F)(F)F)cc2)c1,HEK-293T,MTT,24 h,17
COc1ccc(NC(=O)Nc2cccc(-c3cn(Cc4cccc(Cl)c4)nn3)c2)cc1,Huh-7,CCK-8,72 h,13.5
O=[N+]([O-])c1cc(I)c(O)c(C=NNc2ccccc2)c1,HEK-293T,MTT,24 h,17
COc1cccc2c1C(=O)c1c(O)c3c(c(O)c1C2=O)C[C@@](O)(C(=O)CO)C[C@@H]3O[C@H]1C[C@H](N)[C@H](O)[C@H](C)O1,Ramos,,96 h,0.0117
COc1ccc(NC(=O)Nc2cccc(-c3cn(Cc4ccccc4C)nn3)c2)cc1,Huh-7,CCK-8,72 h,10.8
